# Assay results: ChEMBL document CHEMBL4270573, “Novel nicotinoyl pyrazoline derivates bearing N-methyl indole moiety as antitumor agents: Design, synthesis and evaluation” (Eur J Med Chem, 2018)
# Calls of active or inactive are those of the source. The rule behind the calls is not given here.
# Experiments:
# A549 = assay: Growth inhibition of human A549 cells after 48 hrs by MTT assay; type: functional; settings: A549, 48 h
# Outline: (§1)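 Proliferation read-out; GI50 taken as the concentration giving 50% reduction of cancer cell proliferation.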
# HepG2 [1] = assay: Growth inhibition of human HepG2 cells after 48 hrs by MTT assay; type: functional; settings: HepG2, 48 h; outline: as §1
# HeLa [2] = assay: Cell cycle arrest in human HeLa cells assessed as accumulation at G0/G1 phase at 0.020 uM after 24 hrs by propidium iodide staining based flow cytometric analysis (reference value: 66.26%); type: functional
# Outline: (§2)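 HepG2 and HeLa cells were exposed to 0, 0.020, 0.040, 0.060, 0.080 or 0.10 µM for 6, 12 or 24 h. DNA content was stained with propidium iodide and analysed by flow cytometry to give the percentage of cells in G0/G1, S and G2/M phases; sub-G1 cells were also recorded.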
# HeLa [3] = assay: Cell cycle arrest in human HeLa cells assessed as accumulation at S phase at 0.020 uM after 24 hrs by propidium iodide staining based flow cytometric analysis (reference value: 17.46%); type: functional; outline: as §2
# HeLa [4] = assay: Cell cycle arrest in human HeLa cells assessed as accumulation at G0/G1 phase at 0.10 uM after 24 hrs by propidium iodide staining based flow cytometric analysis (reference value: 66.26%); type: functional; outline: as §2
# HepG2 [5] = assay: Cell cycle arrest in human HepG2 cells assessed as accumulation at G0/G1 phase at 0.080 uM after 24 hrs by propidium iodide staining based flow cytometric analysis (reference value: 55.63%); type: functional; outline: as §2
# HepG2 [6] = assay: Cell cycle arrest in human HepG2 cells assessed as accumulation at S phase at 0.080 uM after 24 hrs by propidium iodide staining based flow cytometric analysis (reference value: 20.40%); type: functional; outline: as §2
# HeLa [7] = assay: Induction of apoptosis in human HeLa cells assessed as early apoptotic cells at 0.020 uM after 24 hrs by Annexin V-FITC/propidium iodide staining based flow cytometric analysis (reference value: 6.17%); type: functional
# Outline: (§3)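 HepG2 and HeLa cells were exposed to 0, 0.02, 0.040, 0.060, 0.080 and 0.10 µM for 6, 12 and 24 h. Cells were double-stained with Annexin V-FITC/PI and read by flow cytometry. Apoptotic rate was the percentage of FITC-positive cells, counting early plus late apoptotic.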
# HeLa [8] = assay: Induction of apoptosis in human HeLa cells assessed as necrotic cells at 0.020 uM after 24 hrs by Annexin V-FITC/propidium iodide staining based flow cytometric analysis (reference value: 0.242%); type: functional; outline: as §3
# HeLa [9] = assay: Induction of apoptosis in human HeLa cells assessed as early apoptotic cells at 0.040 uM after 24 hrs by Annexin V-FITC/propidium iodide staining based flow cytometric analysis (reference value: 6.17%); type: functional; outline: as §3
# HeLa [10] = assay: Induction of apoptosis in human HeLa cells assessed as viable cells at 0.040 uM after 24 hrs by Annexin V-FITC/propidium iodide staining based flow cytometric analysis (reference value: 88.6%); type: functional; settings: read-out: Activity; outline: as §3
# HeLa [11] = assay: Induction of apoptosis in human HeLa cells assessed as viable cells at 0.060 uM after 24 hrs by Annexin V-FITC/propidium iodide staining based flow cytometric analysis (reference value: 88.6%); type: functional; settings: read-out: Activity; outline: as §3
# HeLa [12] = assay: Induction of apoptosis in human HeLa cells assessed as necrotic cells at 0.10 uM after 24 hrs by Annexin V-FITC/propidium iodide staining based flow cytometric analysis (reference value: 0.242%); type: functional; outline: as §3
# HepG2 [13] = assay: Induction of apoptosis in human HepG2 cells assessed as necrotic cells at 0.060 uM after 24 hrs by Annexin V-FITC/propidium iodide staining based flow cytometric analysis (reference value: 0.270%); type: functional; outline: as §3
# HeLa [14] = assay: Antitumor activity against human HeLa cells xenografted in nude mouse assessed as tumor volume at 10 mg/kg, ip after 14 days (reference value: 2292.17 mm3); type: functional
# HeLa [15] = assay: Antitumor activity against human HeLa cells xenografted in nude mouse assessed as tumor volume at 20 mg/kg, ip after 14 days (reference value: 2292.17 mm3); type: functional
# Mus musculus [16] = assay: Toxicity in nude mouse xenografted with human HeLa cells assessed as change in mouse spleen weight at 10 to 20 mg/kg, ip after 14 days; type: organism-based; settings: in vivo, 336 h
# Bos taurus = organism: Bos taurus; assay: Inhibition of colchicine binding to calf brain tubulin preincubated for 1 hr followed by colchicine addition measured after 1 hr by UPLC-MS/MS analysis
# Tubulin (Homo sapiens) = Tubulin (Homo sapiens) (UniProt P68371+Q9H4B7+P0DPH7+P68366+Q13509+Q71U36+P04350+Q3ZCM7+P07437+P68363+Q9BQE3+Q6PEY2+Q13885+Q9BVA1+Q9BUF5); assay: Inhibition of tubulin polymerization in human HeLa cells assessed as abnormal microtubule network formation at 0.04 to 0.1 uM after 12 hrs by DAPI staining based immunofluorescence confocal laser scanning microscopic analysis; type: cell-based
# HepG2 [17] = assay: Cell cycle arrest in human HepG2 cells assessed as accumulation at G2/M phase at 0.020 to 0.10 uM after 6 to 24 hrs by propidium iodide staining based flow cytometric analysis relative to control; type: functional; outline: as §2
# [18] = Selectivity index, ratio of CC50 for HEK293T cells to GI50 for human A549 cells; type: toxicity; settings: HEK293T cells and A549 cells, read-out: Selectivity Index
# Outline: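 Ratio CC50/GI50: CC50 is the concentration reducing non-tumour 293T cell proliferation by 50%; GI50 is the concentration reducing cancer cell proliferation by 50%.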
# HeLa [19] = assay: Antitumor activity against human HeLa cells xenografted in nude mouse assessed as relative tumor growth inhibition at 10 mg/kg, ip after 14 days (reference value: 59.92%); type: functional; settings: 336 h, read-out: TGI
# HeLa [20] = assay: Antitumor activity against human HeLa cells xenografted in nude mouse assessed as relative tumor growth inhibition at 20 mg/kg, ip after 14 days (reference value: 59.92%); type: functional; settings: 336 h, read-out: TGI
# HeLa [21] = assay: Antitumor activity against human HeLa cells xenografted in nude mouse assessed as necrosis of tumor cells at 10 to 20 mg/kg, ip after 14 days by hematoxylin and eosin staining based microscopic analysis; type: functional, organism-based
# Outline: (§4)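 Excised tumours and heart, liver, kidney and spleen were H&E-stained and examined microscopically. Tumour scoring covered cell arrangement and necrosis. Organ scoring covered inflammatory infiltration, edema, necrosis and cell morphology.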
# Mus musculus [22] = assay: Hepatotoxicity in nude mouse xenografted with human HeLa cells assessed as cellular inflammatory infiltration in liver at 10 to 20 mg/kg, ip after 14 days by hematoxylin and eosin staining based microscopic analysis; type: toxicity, organism-based; settings: in vivo, 336 h
# Outline: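 HeLa xenograft nude mice with tumours near 100 mm³, randomised to four groups of 28 mice in total. Dosing was intraperitoneal: vehicle, CA-4 10 mg/kg, or test compound at 10 or 20 mg/kg, continued for 14 days. Heart, liver, kidney and spleen were then H&E-stained and examined for inflammatory infiltration, edema, necrosis and cell morphology.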
# Mus musculus [23] = assay: Nephrotoxicity in nude mouse xenografted with human HeLa cells assessed as edema in kidney at 10 to 20 mg/kg, ip after 14 days by hematoxylin and eosin staining based microscopic analysis; type: toxicity, organism-based; settings: in vivo, 336 h
# Mus musculus [24] = assay: Cardiotoxicity in nude mouse xenografted with human HeLa cells assessed as necrosis in heart at 10 to 20 mg/kg, ip after 14 days by hematoxylin and eosin staining based microscopic analysis; type: toxicity, organism-based; settings: in vivo, 336 h; outline: as §4
smiles,measurement,setting,value
COc1cccc(C2=NN(C(=O)c3ccc(C)nc3)C(c3cn(C)c4ccc(OC)cc34)C2)c1 (configuration not stated),GI50,A549,590 nM
same,GI50,HepG2 [1],29 nM
same,Activity,HeLa [2],66.95%
same,Activity,HeLa [3],9.62%
same,Activity,HeLa [4],6.19%
same,Activity,HepG2 [5],7.81%
same,Activity,HepG2 [6],28.38%
same,Activity,HeLa [7],3.24%
same,Activity,HeLa [8],0.12%
same,Activity,HeLa [9],11%
same,viability at 0.04 µM,HeLa [10],84.5%
same,viability at 0.06 µM,HeLa [11],66.9%
same,Activity,HeLa [12],0.76%
same,Activity,HepG2 [13],1.45%
same,Activity,HeLa [14],1213.02 mm3
same,Activity,HeLa [15],881.93 mm3
same,Activity,Mus musculus [16],Non-Toxic
same,inhibition,Bos taurus,Active
same,inhibition,Tubulin (Homo sapiens),Active
same,Activity,HepG2 [17],>60%
same,selectivity ratio,[18],3 to 10
same,inhibition in vivo at 10 mg/kg,HeLa [19],47.1%
same,inhibition in vivo at 20 mg/kg,HeLa [20],61.5%
same,Activity,HeLa [21],Active
same,Activity,Mus musculus [22],Non-Toxic
same,Activity,Mus musculus [23],Non-Toxic
same,Activity,Mus musculus [24],Non-Toxic
